# Sampled rows, rich in hits. Any-hit rate of the full collection: about 1.6%.
# Rin1-Abl PPI inh: human Rin1-Abl interaction inhibition | AID 588664 | 0.4% of 360,000 active | P00519+Q13671 | inhibition, % at 7.35 µM | TR-FRET Rin1/Abl binding, biochemical; in the data active means inhibition above about 5%, passing the limit was not always enough
# TbMetRS inhib: Trypanosoma brucei MetRS inhibition; purified T. brucei MetRS, ATP depletion, Kinase-Glo luminescence; inhibition, % at 11.9 µM; 0.4% of 360,000 active; AID 624268;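 active means inhibition above a per-plate cutoff of the control wells' mean inhibition plus 3 SD, cut at about 5.5% in these data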;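 further: 0% = DMSO wells median and 100% = median of wells with control inhibitor compound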
#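 Dosing: 11.9 µM compound single dose, 0.9% DMSO; Assay system: purified T. brucei MetRS enzyme; Measured by: Kinase-Glo luciferase luminescence reporting remaining unconsumed ATP; Schedule: 15 min plus 2 h at 25 °C.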
# MT1-MMP act inh: MT1-MMP (human) activation inhibition. 0.061% of 360,000 active. HT1080 RFP-PRO-GFP cells, GFP/RFP ratio fluorescence, overnight; percent of plate control window, DMSO zero. P50281. GFP/RFP ratio change, % at 20 µM;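 active means GFP/RFP ratio change of at least 30% with cell ATP level not reduced by more than half and red fluorescence within 50% of control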
#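 Material – HT1080 RFP-PRO-GFP cells · Control set – DMSO wells and RFP-L50D-GFP cells · Incubation – overnight cell settling, then overnight compound exposure, 37 °C, 5% CO2 · Compound dosing – single-point 20 µM compound, 1% DMSO · Read-out – GFP/RFP fluorescence ratio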
# Arrestin-AP2 inh: blocks beta-arrestin peptide binding to AP2 adaptin; FITC-arrestin peptide / GST-AP2 beads, flow cytometry; AP2 beta2 appendage carries R879A mutation; inhibition, % at 10 µM; 0.31% of 340,000 active; AID 504490;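 active means inhibition above a set limit, near 3 SD of compounds lacking own fluorescence, cut at about 54% in these data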;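 further: plate controls were DMSO wells for no effect and 5 µM unlabelled arrestin peptide for full effect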
#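 Material – AP2 appendage R879A on GSH beads · Buffer or medium – PBS with 0.05% Tween 20 and 0.1% BSA · Probe or stimulus – fluorescein-tagged arrestin peptide at 50 nM final · Incubation – compound with beads 12 min RT, then probe 1 h RT · Detection – high-throughput flow cytometry of beads, ex 488, em 535 nm · Evaluation – percent response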
# SKN-1 block: C. elegans SKN-1 inhibition; AID 624304; C. elegans VP596 Pgst-4::GFP/RFP ratio, acrylamide-induced, 24 h; 0.49% of 360,000 active; inhibition, % at 21.8 µM;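 active means interference check ratio from 0.5 to 1.5 plus GFP to RFP signal ratio inhibition reaching or exceeding a fixed threshold, cut at about 30% in these data, passing the limit was not always enough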
# Rin1-Abl confirm: Rin1-Abl interaction inhibition confirmation; shares compounds with Rin1-Abl PPI inh; TR-FRET Rin1-Abl binding, purified proteins; inhibition, % at 7.35 µM; 49% of 1,300 active; AID 602124
# GFP quench: quenches GFP fluorescence, counter-screen for Rin1-Abl inhibitors. shares compounds with Rin1-Abl PPI inh. inhibition, % at 6.75 µM. inhibitors/quenchers counterscreen. 8.5% of 1,300 active;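 further: ABL1-eGFP fusion protein alone without its partner RIN1-SBP; 0% = protein with vehicle and 100% = wells lacking protein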
# GFP quench dose: quenches GFP in dose response, Rin1-Abl counter-screen; GFP fluorescence interference/quenching counterscreen; IC50, µM; AID 602182; shares compounds with Rin1-Abl PPI inh; 230 tested, under 10 active; call rule not given here;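 further: ABL1-eGFP fusion protein alone without its RIN1 binding partner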
# An asterisk follows results filed as active; x = no result shown. Unless noted, no stated cut-off is given here; in the data, active means inhibition above about 6.5%; inactive means the rest.
SMILES,Rin1-Abl PPI inh,TbMetRS inhib,MT1-MMP act inh,Arrestin-AP2 inh,SKN-1 block,Rin1-Abl confirm,GFP quench,others
Cc1ccc(C2C(C#N)=C(N)Oc3cc(N)ccc32)cc1 (stereo not given),-3.4,-0.1,3.4,0.8,3.3,x,x,
O=c1c(O)c(-c2ccc(O)c(O)c2)oc2cc(O)cc(O)c12,23.9*,0.8,-56.0,19.7,11.6,15.9*,3.8,
COc1ccc(CCNC(=O)COC(=O)c2cc(S(=O)(=O)N3CCCC3)ccc2O)cc1,-0.4,0.1,-0.4,8.0,-17.2,x,x,
CCCc1cc(N2CCN(c3ccccn3)CC2)n2nc(C)c(-c3ccccc3)c2n1,8.1*,-1.0,-5.2,17.4,18.3,0.5,-0.5,
Cc1cc(OCc2nc(-c3cccs3)no2)cc(C)c1Cl,-0.7,-0.7,-2.2,-7.8,-0.8,x,x,
CCCOc1ccc(C2C(C(=O)c3ccc(C)o3)=C(O)C(=O)N2Cc2ccco2)cc1 (stereo not given),-13.4,0.1,-0.6,-15.8,6.7,x,x,
CCCC(c1nnnn1Cc1ccco1)N1CCN(C2CCCC2)CC1 (stereo not given),-2.5,-1.3,3.4,9.4,-3.8,x,x,
COC(=O)C[C@H]1CC[C@H](NC(=O)Nc2ccccc2)[C@@H](CO)O1,x,-0.3,-1.4,x,-13.2,x,x,
C[C@H](CO)N1C[C@H](C)[C@@H](CN(C)Cc2ccc(-c3ccccc3)cc2)Oc2c(NS(=O)(=O)c3cn(C)cn3)cccc2C1=O,35.7*,-0.4,3.3,11.5,-4.4,28.9*,-1.8,
COc1cccc(NC(=O)NC2(C(F)(F)F)Oc3ccccc3O2)c1,3.5,-0.7,-2.0,3.4,27.0,x,x,
O=C(Nc1cc(N2CCOCC2)ncn1)NC1(C(F)(F)F)Oc2ccccc2O1,9.8*,-1.0,x,-2.5,-10.8,4.2,0.2,
CC1(C)CCN2CCC(C)(C)c3c(O)ccc1c32,7.6*,-0.4,-108.2,6.3,19.0,1.6,1.0,
COCCNc1ncnc2c1ncn2[C@H]1CN(Cc2ccc(-c3ccccc3)cc2)C[C@@H](CO)O1,9.6*,-0.4,-1.5,x,15.8,10.8*,-0.9,
C[C@@H]1CN([C@H](C)CO)C(=O)c2cc(C3=CCCCC3)cnc2O[C@@H]1CN(C)Cc1ccccc1C(=O)O,0.1,-0.3,-2.5,x,-3.1,x,x,
COc1cccc(NC(=O)c2nn(C)c3c2CS(=O)(=O)c2ccccc2-3)c1,-1.2,0.3,2.5,5.0,-5.1,x,x,
CCOc1ccc(C(=O)Nc2cccc(-c3nc4ccccc4[nH]3)c2C)cc1[N+](=O)[O-],-3.8,-0.5,7.3,5.0,-7.9,x,x,
O=c1cc(CO)oc(CN2CCN(CCO)CC2)c1O,6.5*,-0.8,-1.3,-4.6,-13.0,-2.1,0.5,
CC1(Cc2ccc3c(c2)OCO3)C(=O)Nc2ccc(-c3cccc(C(F)(F)F)c3)cc21 (stereo not given),7.7*,0.2,-1.0,x,30.6,-2.5,-0.2,
O=C(Nc1ccccc1N1CCN(C(=O)c2ccc(Cl)cc2)CC1)c1cccnc1,17.5*,-0.6,0.4,2.8,13.8,22.5*,0.9,GFP quench dose=>67.5
CN1CCN(C(=O)c2cccc(-c3ccc4nncn4c3)c2)CC1,-5.2,0.0,2.6,x,6.2,x,x,
S=C(NCc1ccncc1)Nc1ccc(Cl)c(Cl)c1,-2.5,1.9,3.9,2.8,9.1,x,x,
CCOCC(=O)N1CCc2ccccc21,6.3*,-1.4,1.6,26.7,-13.5,-1.1,2.1,
CC1C=CCC2C(=O)N(c3cccc(C(=O)NCc4ccccc4)c3)C(=O)C12 (stereo not given),7.8*,-1.2,-0.3,0.6,18.3,-1.9,0.2,
CCSCCOC(=O)C1=C(C)NC2=C(C(=O)CCC2)C1c1coc2ccccc2c1=O (stereo not given),19.8*,-1.6,1.7,-14.5,18.2,29.8*,-0.2,GFP quench dose=>67.5
O=C(Nc1ccccc1)OCCc1ccccc1,1.3,-1.5,-0.1,x,19.2,x,x,
SMILES,Rin1-Abl PPI inh,TbMetRS inhib,MT1-MMP act inh,Arrestin-AP2 inh,SKN-1 block,Rin1-Abl confirm,GFP quench,others
CC(=O)Nc1nc2ccccc2n1CCOc1ccccc1,-0.5,1.6,9.6,0.8,-7.8,x,x,
O=C(OCc1ccccc1)N1CCC2CC1c1c2cccc1N1CCOCC1 (stereo not given),2.1,-1.1,2.3,x,4.7,x,x,
O=C(Nc1ccccc1Cl)c1ccc2ccccc2c1,7.6*,-1.9,-2.5,12.4,-4.6,-2.8,-0.4,
OC[C@@H]1CN(Cc2ccc(-c3ccccc3)cc2)C[C@H](n2cnc3c(NC4CCC4)ncnc32)O1,17.5*,-0.4,7.9,x,-3.9,24.2*,-0.8,GFP quench dose=>67.5
c1ccc(-n2nnnc2NCCCN2CCOCC2)cc1,1.6,-1.1,0.7,-1.3,2.2,x,x,
CCCCNC(=O)CCC(=O)Nc1ccc2nc(N3CCOCC3)cc(C)c2c1,-5.2,-0.1,7.0,-5.5,6.1,x,x,
O=C(c1ccc(Cl)c(Cl)c1)N1CCC(=O)N(C(COCc2ccccc2)Cc2ccccc2)CC1 (stereo not given),9.5*,-0.5,2.4,-3.9,-3.0,14.6*,0.0,
COCCCNC(=O)c1cn(CCOC)c(=O)c2c1c1ccccc1n2C,5.8,-0.3,-3.4,6.6,6.7,x,x,
Oc1ccc(/C=N/Nc2ccnc3cc(Cl)ccc23)c(O)c1O,23.6*,3.4,-4.9,28.7,13.7,26.2*,7.5*,
O=c1[nH]c(=S)[nH]c2c1[C@H](CCc1cccc(Cl)c1)O[C@H](C1CCCC1)C2,x,-0.5,-11.0,x,-9.9,x,x,
COc1cc(Br)c(C(=O)c2nccc3cc(OC)c(OC)cc23)cc1OC,6.0*,1.4,2.6,11.4,11.6,3.0,-0.4,
COc1ccc(CCC2(C)NC(=O)N(C(C)C(=O)Nc3ccccc3F)C2=O)cc1 (stereo not given),1.6,-0.2,0.5,-2.0,14.9,x,x,
OCCCNc1ncnc2c1ncn2[C@H]1CN(Cc2ccc(-c3ccccc3)cc2)C[C@@H](CO)O1,19.0*,-0.1,-1.4,x,-3.6,22.2*,0.0,GFP quench dose=>67.5
CCOC(=O)CCCCC(=O)c1[nH]c(=O)[nH]c1Cn1ccnc1,28.1*,0.0,-9.2,10.2,10.8,29.5*,-0.5,GFP quench dose=>67.5
CCOC(=O)C1CCN(C(=O)c2cccc(NC3=NC4CS(=O)(=O)CC4S3)c2)CC1 (stereo not given),18.4*,-0.4,1.8,-9.5,0.5,15.1*,-0.6,
COCCNc1ncnc2c1ncn2[C@H]1CN(Cc2ccc(F)cc2)C[C@@H](CO)O1,0.7,-0.2,0.0,x,2.4,x,x,
CN(C)C(CNC(=O)c1ccc(NC(=O)CC#N)cc1)c1ccccc1 (stereo not given),10.1*,-1.3,-2.0,25.3,-9.8,6.7*,-0.2,
COc1ccc(CC(=O)OCC(=O)NC(=O)Nc2ccccc2F)cc1,8.9*,0.0,-1.5,28.9,-14.6,0.0,-0.6,

# Source: PubChem BioAssay
